Experimental data reported in article PMC12594766 (Nature Communications, 2025).
Values after ≈ are worked out from the molar mass of the structure shown.

Tests used:
S. aureus BAA39 (MRSA) = assay: MIC against multidrug-resistant strain; type: cell-based; details: Staphylococcus aureus
Method in brief: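 Broth microdilution in non-cation-adjusted Mueller-Hinton broth. Bacteria were subcultured to OD 0.2–0.3 (about 10^8 CFU/mL) and diluted to give about 10^5 CFU/mL in wells. The test compound stock was in DI water, serially diluted twofold to final 512–1 µg/mL. Plates were incubated at 37 °C for 18–20 h and read at OD600.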

S. aureus USA300 (LAC) = assay: MIC against multidrug-resistant strain; type: cell-based; details: Staphylococcus aureus
Method in brief: (§1)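 Broth microdilution in non-cation-adjusted Mueller-Hinton broth. Bacteria were subcultured to OD 0.2–0.3 (about 10^8 CFU/mL), then diluted to about 10^5 CFU/mL final. Test compound stock was in DI water. Twofold dilutions gave 512 to 1 µg/mL final. Plates were incubated 18-20 h at 37 °C and read at OD600.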

S. aureus USA300 (MRSA) = assay: MIC against multidrug-resistant strain; type: cell-based; details: Staphylococcus aureus
Method in brief: as §1

[1] = conventional antibiotics, literature values; cited from earlier work
P. aeruginosa PAO1 [2] = assay: Resistance frequency determination; type: cell-based; details: 10× MIC
P. aeruginosa BAA-2797 [3] = assay: Murine systemic; type: in vivo, balb/c mice; details: P. aeruginosa BAA-2797 peritonitis; single dose 10 mg/kg i.p. at 2 h; n = 6
Method in brief: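 Female BALB/c mice, 7–8 weeks, were infected i.p. with P. aeruginosa BAA-2797 (10^6 CFU/mL) in PBS containing 5% mucin. At 2 h post-infection they received a single i.p. dose of PBS, test compound (10 mg/kg) or imipenem (10 mg/kg), n = 6. Survival was monitored for up to 7 days.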

P. aeruginosa BAA-2797 [4] = assay: Murine neutropenic thigh infection model; type: in vivo, balb/c mice; details: 2 doses of 15 mg/kg s.c. at 2, 6 h, 26 h
Method in brief: (§2)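 Infection was intramuscular into the right thigh: P. aeruginosa BAA-2797 at 10^5, K. pneumoniae KPNR at 10^6, or MRSA at 10^5 CFU/mL. PBS, test compound or imipenem was given s.c. at 15 mg/kg at 2 and 6 h (n = 6). Thighs were homogenised at 26 h for CFU.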

K. pneumoniae KPNR [5] = assay: MIC against multidrug-resistant strain; type: cell-based; details: Klebsiella pneumoniae
P. aeruginosa PAO1 [6] = assay: Murine lung infection model; type: in vivo, balb/c mice; details: 10 mg/kg intranasal at 2, 8, 26 h
Method in brief: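 Infection was intranasal with P. aeruginosa PAO1 (10^4 CFU/mL inoculum). PBS, test compound or imipenem was given intranasally at 10 mg/kg at 2, 8 and 26 h post-infection (n = 6). Lungs were homogenised at 38 h for CFU. Survival was followed for up to 7 days.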

K. pneumoniae KPNR [7] = assay: Murine neutropenic thigh infection model; type: in vivo, balb/c mice; details: 2 doses of 15 mg/kg s.c. at 2, 6 h, 26 h
Method in brief: as §2

MRSA = assay: Murine neutropenic thigh infection model; type: in vivo, balb/c mice; details: 2 doses of 15 mg/kg s.c. at 2, 6 h, 26 h
Method in brief: as §2

O=C(O)c1cn(C2CC2)c2cc(N3CCNCC3)c(F)cc2c1=O [CIP, ciprofloxacin]
MIC (S. aureus BAA39 (MRSA)): 4 µg/mL (≈ 12.1 µM) | MIC (S. aureus USA300 (LAC)): 8 µg/mL (≈ 24.1 µM) | MIC (S. aureus USA300 (MRSA)): < 1 µg/mL

C[C@@H](O)[C@H]1C(=O)N2C(C(=O)O)=C(S[C@@H]3CN[C@H](C(=O)N(C)C)C3)[C@H](C)[C@H]12 [meropenem]
half-life (T1/2) [1]: 6 min

C[C@@H](O)[C@H]1C(=O)N2C(C(=O)O)=C(SCCN=CN)C[C@H]12 [IMP, imipenem]
half-life (T1/2) [1]: 12 min | selection of resistant escape mutants (P. aeruginosa PAO1 [2]): resistant strains developed | MIC (S. aureus BAA39 (MRSA)): < 1 µg/mL | MIC (S. aureus USA300 (LAC)): < 1 µg/mL | survival (mice rescued) (P. aeruginosa BAA-2797 [3]): succumbed to the infection | CFU reduction in thigh vs PBS (-) (P. aeruginosa BAA-2797 [4]): 0.1 log10 | MIC (S. aureus USA300 (MRSA)): < 1 µg/mL | MIC (K. pneumoniae KPNR [5]): 4 µg/mL (≈ 13.4 µM) | reduction of bacterial burden in lung tissues (P. aeruginosa PAO1 [6]; P. aeruginosa PAO1, 38 h): 4.7 log10 | survival (mice rescued) (P. aeruginosa PAO1 [6]; P. aeruginosa PAO1 lung infection, n = 6): 5 out of 6 | CFU reduction in thigh vs PBS (-) (K. pneumoniae KPNR [7]): 1.4 log10

CN[C@H](CC(C)C)C(=O)N[C@H]1C(=O)N[C@@H](CC(N)=O)C(=O)N[C@H]2C(=O)N[C@H]3C(=O)N[C@H](C(=O)N[C@H](C(=O)O)c4cc(O)cc(O)c4-c4cc3ccc4O)[C@H](O)c3ccc(c(Cl)c3)Oc3cc2cc(c3O[C@@H]2O[C@H](CO)[C@@H](O)[C@H](O)[C@H]2O[C@H]2C[C@](C)(N)[C@H](O)[C@H](C)O2)Oc2ccc(cc2Cl)[C@H]1O [VAN, vancomycin]
MIC (S. aureus BAA39 (MRSA)): 1 µg/mL (≈ 0.69 µM) | MIC (S. aureus USA300 (LAC)): < 1 µg/mL | MIC (S. aureus USA300 (MRSA)): < 1 µg/mL | CFU reduction in thigh vs PBS (-) (MRSA): 2.3 log10
